The text below walks through data of ChEMBL document CHEMBL1799956, “Convergent synthesis and biological evaluation of 2-amino-4-(3',4',5'-trimethoxyphenyl)-5-aryl thiazoles as microtubule targeting agents” (J Med Chem, 2011).

Experiment [1] has as its system K562. Briefly: Antiproliferative activity against human K562 cells assessed as growth inhibition after 72 hrs by MTT assay. Format: functional, cell-based. The settings on record: K562, 72 h.
Experiment [2] relates to Jurkat. The experiment in a line: Antiproliferative activity against human Jurkat cells assessed as growth inhibition after 72 hrs by MTT assay. It is filed as functional, cell-based. On the technique in general: Formazan colour is commonly taken as a measure of viable cells.
Experiment [3] in a line: Inhibition of bovine brain tubulin polymerization after 20 mins by turbidimetric analysis. On the set-up: species or system Bos taurus. The procedure, abridged: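 Purified tubulin at 10 μM was used for the assembly (polymerization) inhibition assay. IC50 is the concentration inhibiting assembly.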
For experiment [4], the species on record is Bos taurus. Briefly: Displacement of [3H]colchicine from bovine brain tubulin at 5 uM. The procedure, abridged:
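[3H]colchicine binding inhibition with tubulin at 1 μM, [3H]colchicine at 5 μM and test compound at 5 μM.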
On the technique in general: Loss of bound radioactivity is the signal in a displacement assay; it reports binding, not function.

The test system of experiment [5] is HL-60. Briefly: Antiproliferative activity against human HL60 cells assessed as growth inhibition after 72 hrs by MTT assay. Particulars: HL-60, 72 h. Format: functional, cell-based.
Experiment [6] concerns MCF7. Briefly: Antiproliferative activity against human MCF7 cells assessed as growth inhibition after 72 hrs by MTT assay. Format: functional, cell-based. The settings on record: MCF7, 72 h.
Experiment [7] has as its system HeLa. The experiment in a line: Antiproliferative activity against human HeLa cells assessed as growth inhibition after 72 hrs by MTT assay. It is filed as functional, cell-based.
For experiment [8], the system named is HT-29. Briefly: Antiproliferative activity against human HT-29 cells assessed as growth inhibition after 72 hrs by MTT assay. It is filed as functional, cell-based. Particulars: HT-29, 72 h.
The subject of experiment [9] is A549. Briefly: Antiproliferative activity against human A549 cells assessed as growth inhibition after 72 hrs by MTT assay. The settings on record: A549, 72 h. Format: functional, cell-based.
Experiment [10] in a line: Antiproliferative activity against human taxol-resistant A549-T12 cells assessed as growth inhibition after 72 hrs by MTT assay. Particulars: A549, 72 h. It is filed as functional, cell-based.
Experiment [11] deals with LoVo. The experiment in a line: Antiproliferative activity against human LoVo cells assessed as growth inhibition after 72 hrs by MTT assay. Format: functional, cell-based.
Experiment [12] concerns LoVo. The experiment in a line: Fold resistance, ratio of IC50 for human doxorubicin-resistant LoVo cells overexpressing P-gp to IC50 for human LoVo cells. It is filed as functional. The method, boiled down: (§1)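 Fold resistance taken as the ratio of IC50 in the resistant line to IC50 in the parental line, each IC50 from dose-response curves of at least three independent experiments.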

The test system of experiment [13] is CCRF-CEM. Briefly: Antiproliferative activity against human CEM cells assessed as growth inhibition after 72 hrs by MTT assay. Format: functional, cell-based.
The test system of experiment [14] is A549. The experiment in a line: Fold resistance, ratio of IC50 for human taxol-resistant A549-T12 cells to IC50 for human A549 cells. It is filed as functional.
Experiment [15] relates to CCRF-CEM. Briefly: Fold resistance, ratio of IC50 for human vinblastine-resistant CEM/VBL100 cells overexpressing P-gp to IC50 for human CEM cells. It is filed as functional. The method, boiled down:
as §1

Experiment [16] can be described thus: Antiproliferative activity against human vinblastine-resistant CEM/VBL100 cells overexpressing P-gp assessed as growth inhibition after 72 hrs by MTT assay. It is filed as functional, cell-based. Particulars: CEM/VBL100, 72 h.
Experiment [17] relates to LoVo. Briefly: Antiproliferative activity against human doxorubicin-resistant LoVo cells overexpressing P-gp assessed as growth inhibition after 72 hrs by MTT assay. Format: functional, cell-based.
Experiment [18] is filed under the species Bos taurus. Briefly: Ratio of combretastatin A-4 IC50 to compound IC50 for bovine brain tubulin.

In general, IC50 refers to the concentration that inhibits the measured activity by half. By inhibition is commonly meant the relative decrease from the control value, in per cent. Low values mean a weak effect, high ones a strong effect. Regarding `CCc1ccc(-c2sc(N)nc2-c2cc(OC)c(OC)c(OC)c2)cc1`, the IC50 in [1] came to 49.7 nM; in experiment [2], 4.1 nM; in experiment [3], 1100 nM; in experiment [5] it was 1.1 nM; in experiment [6], 117 nM; in experiment [7], 1 nM. For the same compound, the IC50 in experiment [8] came to 54.1 nM; in experiment [9], 238 nM. The compound also gave an inhibition in experiment [4] of 73%.

On to `COc1cc(-c2nc(N)sc2-c2ccc3ccccc3c2)cc(OC)c1OC`, for which the IC50 in [1] was 22.1 nM; in experiment [2], 3.3 nM; in [3] it was 740 nM; in experiment [5], 2.7 nM; in experiment [6], 51.2 nM; in [7], 1.6 nM. Also, the IC50 in [8] was found to be 23.9 nM; in experiment [9], 3.8 nM. The same compound showed an inhibition in [4] of 94%.

`COc1cc(-c2nc(N)sc2-c2cccc3ccccc23)cc(OC)c1OC`: the IC50 in experiment [1] is 9030 nM; in experiment [2], 4690 nM; in experiment [5], 8660 nM; in experiment [6] it was more than 10000 nM; in experiment [7], 3860 nM; in experiment [8], more than 10000 nM. For the same compound, the IC50 in [9] was found to be 6320 nM.

`COc1cccc(-c2sc(N)nc2-c2cc(OC)c(OC)c(OC)c2)c1`: the IC50 in experiment [1] stood at 728 nM; in experiment [2], 48.4 nM; in experiment [5] it was 118 nM; in experiment [6], 476 nM; in experiment [7], 209 nM; in experiment [8] it was 239 nM. The IC50 in experiment [9] is 2370 nM.

Take `COc1cc(-c2nc(N)sc2-c2cc3ccccc3s2)cc(OC)c1OC`: the IC50 turned out to be 19.6 nM in experiment [1]; 0.6 nM in [2]; 2000 nM in experiment [3]; 0.9 nM in experiment [5]; 47 nM in experiment [6]; 2.8 nM in experiment [7]. For the same compound, the IC50 came out at 19.1 nM in experiment [8] and 16 nM in experiment [9]. For the same compound, the inhibition in experiment [4] was 86%.

`COc1ccc(-c2sc(N)nc2-c2cc(OC)c(OC)c(OC)c2)cc1F`: the IC50 in experiment [1] is 6 nM; in [2], 7.3 nM; in experiment [3] it was 1200 nM; in [5] it was 6.1 nM; in [6], 18.6 nM; in experiment [7] it was 2 nM. In addition, the half-maximal inhibitory concentration (IC50) in experiment [8] was 5.7 nM; in experiment [9] it was 3.1 nM. In experiment [4], this compound returned an inhibition of 81%.

In the case of `CCOc1ccc(-c2sc(N)nc2-c2cc(OC)c(OC)c(OC)c2)cc1Cl`, the IC50 came to 8.8 nM in experiment [1]; 0.06 nM in experiment [2]; 8.5 nM in experiment [10]; 890 nM in experiment [3]; 2 nM in [11]; 1.4 nM in [13]. Moreover, the IC50 in experiment [5] was 0.27 nM; in experiment [6], 14.1 nM; in [7], 0.91 nM; in experiment [8] it was 15.6 nM; in experiment [16], 0.7 nM; in [17], 1.7 nM. The IC50 in experiment [9] is 11.2 nM. The “Ratio IC50” value in experiment [12] is given as 0.9; in [14] it was 0.8; in [15], 0.5. Further, the inhibition in [4] came to 87%.

With `COc1ccc(-c2sc(N)nc2-c2cc(OC)c(OC)c(OC)c2)cc1OC`, the IC50 was determined as 829 nM in [1]; 319 nM in experiment [2]; 301 nM in experiment [5]; 1170 nM in experiment [6]; 249 nM in experiment [7]; 432 nM in experiment [8]. Further, the IC50 in experiment [9] amounted to 1800 nM.

In the case of `CC[C@]1(O)C[C@@H]2CN(CCc3c([nH]c4ccccc34)[C@@](C(=O)OC)(c3cc4c(cc3OC)N(C)[C@H]3[C@@](O)(C(=O)OC)[C@H](OC(C)=O)[C@]5(CC)C=CCN6CC[C@]43[C@@H]65)C2)C1` [VINBLASTINE], the IC50 in experiment [13] worked out at 4.1 nM; in [16] it was 230 nM. Also, the “Ratio IC50” value in [15] is 56.1.

For the compound `COc1cc(-c2nc(N)sc2-c2ccc(C(F)(F)F)cc2)cc(OC)c1OC`, the IC50 in experiment [1] is 7.6 nM; in experiment [2], 8.5 nM; in [3] it was 4000 nM; in [5] it was 5.1 nM; in experiment [6], 0.4 nM; in experiment [7] it was 3.2 nM. Also, the values for the IC50 in [8] and in [9] were 221 nM and 357 nM, respectively. Besides, the inhibition in [4] is 25%.

In the case of `COc1cc(-c2nc(N)sc2-c2ccc(C)cc2)cc(OC)c1OC`, the half-maximal inhibitory concentration (IC50) turned out to be 58.7 nM in experiment [1]; 3.9 nM in experiment [2]; 440 nM in experiment [3]; 3.9 nM in experiment [5]; 280 nM in experiment [6]; 0.73 nM in experiment [7]. Moreover, the IC50 in [8] was determined as 12.4 nM; in experiment [9], 42.8 nM. For the same compound, the inhibition in experiment [4] came out at 88%. Besides, in [18], the Ratio IC50 came out at 3.

On to `COc1cc(-c2nc(N)sc2-c2ccccc2)cc(OC)c1OC`, for which the half-inhibitory concentration (IC50) is 8500 nM in experiment [1]; 3830 nM in [2]; 3640 nM in experiment [5]; more than 10000 nM in [6]; 3090 nM in experiment [7]; 7920 nM in experiment [8]. Further, the IC50 in [9] amounted to 9600 nM.

For the compound `COc1ccc(-c2sc(N)nc2-c2cc(OC)c(OC)c(OC)c2)cc1`, the IC50 is 5.1 nM in experiment [1]; 2.1 nM in experiment [2]; 11.4 nM in [10]; 1100 nM in [3]; 3.1 nM in experiment [11]; 7.7 nM in [13]. In addition, the IC50 in experiment [5] was 3.2 nM; in experiment [6] it was 60.9 nM; in [7] it was 2.3 nM; in experiment [8], 11.7 nM; in experiment [16], 1.2 nM; in experiment [17], 0.8 nM. For the same compound, the IC50 in experiment [9] is 20.2 nM. Besides, the entries for the “Ratio IC50” value in [12], in experiment [14] and in experiment [15] were 0.25, 0.6 and 0.1, respectively. The inhibition in experiment [4] worked out at 79%.

`COc1ccc(-c2sc(N)nc2-c2cc(OC)c(OC)c(OC)c2)cc1Cl`: the IC50 came to 36.1 nM in experiment [1]; 2.9 nM in experiment [2]; 880 nM in [3]; 2.8 nM in experiment [5]; 27.3 nM in [6]; 1.6 nM in experiment [7]. Further, the IC50 in experiment [8] worked out at 12.8 nM; in experiment [9], 37.7 nM. The compound also registered an inhibition in experiment [4] of 77%.

`CC(=O)O[C@H]1C(=O)[C@@]2(C)[C@H]([C@H](OC(=O)c3ccccc3)[C@]3(O)C[C@H](OC(=O)[C@H](O)[C@@H](NC(=O)c4ccccc4)c4ccccc4)C(C)=C1C3(C)C)[C@]1(OC(C)=O)CO[C@@H]1C[C@@H]2O` [PACLITAXEL]: the IC50 in experiment [10] was 75.2 nM; in experiment [9], 7.2 nM. Also, the “Ratio IC50” value in [14] came out at 10.4.

In the case of `COc1cccc2c1C(=O)c1c(O)c3c(c(O)c1C2=O)C[C@@](O)(C(=O)CO)C[C@@H]3O[C@H]1C[C@H](N)[C@H](O)[C@H](C)O1` [DOXORUBICIN], the IC50 in [11] worked out at 120 nM. In addition, the “Ratio IC50” value in [12] is reported as 109.6.

For the compound `COc1ccc(-c2sc(N)nc2-c2cc(OC)c(OC)c(OC)c2)cc1C`, the IC50 in experiment [1] turned out to be 67.6 nM; in experiment [2], 21.5 nM; in experiment [3], 1100 nM; in experiment [5] it was 4 nM; in [6], 58.7 nM; in experiment [7], 2.6 nM. The IC50 turned out to be 24 nM in [8] and 305 nM in [9]. The inhibition in experiment [4] turned out to be 72%.
